Laboratory results published in ChEMBL document CHEMBL3808295, “Discovery of enantioselectivity of urea inhibitors of soluble epoxide hydrolase” (Eur J Med Chem, 2016).
pIC50: −log10 of the molar value.

Key:
[1] = target: T1, Bifunctional epoxide hydrolase 2 (Homo sapiens, UniProt P34913); experiment: Inhibition of soluble epoxide hydrolase (unknown origin) using 14,15-EET as substrate incubated for 20 mins by LC-MS/MS analysis
T1 sequence (P34913 whole entry): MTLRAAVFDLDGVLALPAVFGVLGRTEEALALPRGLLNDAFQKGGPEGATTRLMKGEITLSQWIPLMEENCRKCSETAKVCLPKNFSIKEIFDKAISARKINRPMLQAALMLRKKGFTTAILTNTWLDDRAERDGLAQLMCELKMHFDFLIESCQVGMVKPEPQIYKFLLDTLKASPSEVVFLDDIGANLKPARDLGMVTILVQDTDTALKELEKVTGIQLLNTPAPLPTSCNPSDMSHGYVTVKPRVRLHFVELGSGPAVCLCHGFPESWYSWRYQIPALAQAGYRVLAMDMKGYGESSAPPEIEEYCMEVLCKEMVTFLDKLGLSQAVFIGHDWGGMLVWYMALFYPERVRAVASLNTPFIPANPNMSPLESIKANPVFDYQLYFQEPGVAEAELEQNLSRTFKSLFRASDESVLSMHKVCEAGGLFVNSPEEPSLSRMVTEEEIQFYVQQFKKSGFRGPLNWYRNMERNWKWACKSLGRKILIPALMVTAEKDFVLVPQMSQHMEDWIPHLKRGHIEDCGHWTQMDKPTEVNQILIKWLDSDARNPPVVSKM

[2] = target: T2, Epoxide hydrolase 1 (Homo sapiens) (UniProt P07099); experiment: Inhibition of microsomal epoxide hydrolase in pooled human liver microsomes assessed as enzyme activity using styrene oxide as substrate at 10 uM incubated for 10 mins by UV-HPLC analysis relative to control; parameters: scale not given: the % may be the effect or the level left
T2 sequence (whole entry): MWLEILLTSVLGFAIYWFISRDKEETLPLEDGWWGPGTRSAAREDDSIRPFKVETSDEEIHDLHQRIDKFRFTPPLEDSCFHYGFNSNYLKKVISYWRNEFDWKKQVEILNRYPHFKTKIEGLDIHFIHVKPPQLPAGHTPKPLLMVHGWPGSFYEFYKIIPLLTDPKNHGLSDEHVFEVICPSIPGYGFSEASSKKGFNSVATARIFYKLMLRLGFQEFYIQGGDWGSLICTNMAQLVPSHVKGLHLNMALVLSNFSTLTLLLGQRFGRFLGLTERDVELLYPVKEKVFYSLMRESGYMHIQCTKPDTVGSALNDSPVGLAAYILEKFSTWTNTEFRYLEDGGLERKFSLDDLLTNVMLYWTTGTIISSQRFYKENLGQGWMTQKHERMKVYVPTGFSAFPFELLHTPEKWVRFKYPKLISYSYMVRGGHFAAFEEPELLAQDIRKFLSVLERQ
In short: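 Pooled human liver microsomes (0.2 mg/mL) incubated with styrene oxide (25 μM) and 10 μM test compound in 0.1 M Tris-HCl pH 9.0 at 37°C for 10 min; quenched with n-hexane, centrifuged, supernatant analysed by UV-HPLC (C18, 30°C, 40% methanol). Activity from styrene glycol formed, as percentage of control; valpromide positive control.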

pIC50 [1] | Activity [2] | SMILES
5.76 | 102% | C[C@@H](NC(=O)NCCCc1ccccc1)c1ccccc1
5.82 | 101% | O=C(NCCCc1ccccc1)N1CCC[C@@H]1c1ccccc1
7.66 | 99.9% | C[C@H](NC(=O)NCCCc1ccc(S(N)(=O)=O)cc1)c1ccccc1
6.74 | 99.4% | C[C@H](NC(=O)NCCCc1ccccc1)C1CCCCC1
5.69 | 101% | C[C@@H](NC(=O)NCCCc1ccc(S(N)(=O)=O)cc1)c1ccccc1
4.70 | 107% | O=C(NCCCc1ccccc1)N[C@H](CO)c1ccccc1
7.19 | 112% | O=C(NCCCc1ccccc1)N[C@H]1CCc2ccccc21
6.52 | 103% | C[C@@H](NC(=O)NCCCc1ccccc1)C1CCCCC1
7.89 | 106% | O=C(NCCCc1ccccc1)N[C@@H]1CCCc2ccccc21
 | 50.9% | CCCC(CCC)C(N)=O
7.66 | 110% | O=C(NCCCc1ccccc1)N[C@@H]1CCc2ccccc21
7.37 | 102% | C[C@H](NC(=O)NCCCc1ccccc1)c1cccc2ccccc12
7.44 | 106% | CC[C@H](NC(=O)NCCCc1ccccc1)c1ccccc1
6.19 | 102% | CCC(C)NC(=O)NCCCc1ccccc1 (racemic)
7.36 | 84.6% | C[C@H](NC(=O)NCCCc1ccccc1)c1ccccc1
5.49 | 105% | O=C(NCCCc1ccccc1)NCc1ccccc1
7.89 | 106% | O=C(NCCCc1ccccc1)N[C@H]1CCCc2ccccc21
6.44 | 98.7% | C[C@@H](NC(=O)NCCCc1ccccc1)c1cccc2ccccc12
6.48 | 99.8% | O=C(NCCCc1ccccc1)N1CCC[C@H]1c1ccccc1
5.56 | 102% | O=C(NCCCc1ccccc1)N[C@@H](CO)c1ccccc1
7.20 | 101% | CC[C@H](C)NC(=O)NCCCc1ccccc1
5.35 | 103% | CC[C@@H](NC(=O)NCCCc1ccccc1)c1ccccc1
